# Results published in ChEMBL document CHEMBL3098130, “Discovery of Novel Putative Inhibitors of UDP-GlcNAc 2-Epimerase as Potent Antibacterial Agents” (ACS Med Chem Lett, 2013).
# Assays:
# [1] = test system: Mus musculus; assay: T>MIC in CD1 mouse at 50 mg/kg, ip bid; conditions: route intraperitoneal
# How it was run: (§1)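 Female CD-1 mice, single intraperitoneal dose of 25, 50 or 100 mg/kg; the 50 mg/kg BID group was dosed twice. Plasma levels were followed over time to derive tmax, Cmax, half-life, Vz, clearance and AUC. Time above MIC was taken against a 2000 ng/mL plasma threshold.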
# [2] = test system: Mus musculus; assay: T>MIC in CD1 mouse at 100 mg/kg, ip; conditions: route intraperitoneal; how it was run: as §1
# [3] = test system: Mus musculus; assay: T>MIC in CD1 mouse at 50 mg/kg, ip; conditions: route intraperitoneal; how it was run: as §1
# [4] = test system: Mus musculus; assay: T>MIC in CD1 mouse at 25 mg/kg, ip; conditions: route intraperitoneal; how it was run: as §1
# [5] = test system: Mus musculus; assay: Toxicity in CD1 mouse assessed as mortality at < 100 mg/kg, ip; format: organism-based; design: dose 100 mg/kg, route intraperitoneal; conditions: in vivo
# How it was run: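 Female CD-1 mice were given the compound intraperitoneally in the PK dose groups. Mortality and clinical observations were recorded.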
# [6] = test system: Mus musculus; assay: AUC in CD1 mouse at 50 mg/kg, ip bid; format: ADME, organism-based, Plasma; design: dose 50 mg/kg, route intraperitoneal; conditions: in vivo; how it was run: as §1
# [7] = test system: Mus musculus; assay: AUC in CD1 mouse at 100 mg/kg, ip; format: ADME, organism-based, Plasma; design: dose 100 mg/kg, route intraperitoneal; conditions: in vivo; how it was run: as §1
# [8] = test system: Mus musculus; assay: AUC in CD1 mouse at 50 mg/kg, ip; format: ADME, organism-based, Plasma; design: dose 50 mg/kg, route intraperitoneal; conditions: in vivo; how it was run: as §1
# [9] = test system: Mus musculus; assay: AUC in CD1 mouse at 25 mg/kg, ip; format: ADME, organism-based, Plasma; design: dose 25 mg/kg, route intraperitoneal; conditions: in vivo; how it was run: as §1
# [10] = Clearance in CD1 mouse at 50 mg/kg, ip bid; format: ADME, organism-based; design: dose 50 mg/kg, route intraperitoneal; conditions: in vivo
# How it was run: (§2)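 Female CD-1 mice received the test compound intraperitoneally, either as a single dose (25, 50 or 100 mg/kg) or as 50 mg/kg BID. Exposure was followed over time, and clearance was reported in mL/h/kg together with tmax, Cmax, half-life, VZ and AUC.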
# [11] = Clearance in CD1 mouse at 100 mg/kg, ip; format: ADME, organism-based; design: dose 100 mg/kg, route intraperitoneal; conditions: in vivo; how it was run: as §2
# [12] = Clearance in CD1 mouse at 50 mg/kg, ip; format: ADME, organism-based; design: dose 50 mg/kg, route intraperitoneal; conditions: in vivo; how it was run: as §2
# [13] = Clearance in CD1 mouse at 25 mg/kg, ip; format: ADME, organism-based; design: dose 25 mg/kg, route intraperitoneal; conditions: in vivo; how it was run: as §2
# [14] = test system: Mus musculus; assay: Apparent volume of distribution in CD1 mouse at 50 mg/kg, ip bid; format: ADME, organism-based; design: dose 50 mg/kg, route intraperitoneal; conditions: in vivo; how it was run: as §1
# [15] = test system: Mus musculus; assay: Apparent volume of distribution in CD1 mouse at 100 mg/kg, ip; format: ADME, organism-based; design: dose 100 mg/kg, route intraperitoneal; conditions: in vivo; how it was run: as §1
# [16] = test system: Mus musculus; assay: Apparent volume of distribution in CD1 mouse at 50 mg/kg, ip; format: ADME, organism-based; design: dose 50 mg/kg, route intraperitoneal; conditions: in vivo; how it was run: as §1
# [17] = test system: Mus musculus; assay: Apparent volume of distribution in CD1 mouse at 25 mg/kg, ip; format: ADME, organism-based; design: dose 25 mg/kg, route intraperitoneal; conditions: in vivo; how it was run: as §1
# [18] = test system: Mus musculus; assay: Half life in CD1 mouse at 50 mg/kg, ip bid; format: ADME, organism-based; design: dose 50 mg/kg, route intraperitoneal; conditions: in vivo; how it was run: as §1
# [19] = test system: Mus musculus; assay: Half life in CD1 mouse at 100 mg/kg, ip; format: ADME, organism-based; design: dose 100 mg/kg, route intraperitoneal; conditions: in vivo; how it was run: as §1
# [20] = test system: Mus musculus; assay: Half life in CD1 mouse at 50 mg/kg, ip; format: ADME, organism-based; design: dose 50 mg/kg, route intraperitoneal; conditions: in vivo; how it was run: as §1
# [21] = test system: Mus musculus; assay: Half life in CD1 mouse at 25 mg/kg, ip; format: ADME, organism-based; design: dose 25 mg/kg, route intraperitoneal; conditions: in vivo; how it was run: as §1
# [22] = test system: Mus musculus; assay: Cmax in CD1 mouse at 50 mg/kg, ip bid; format: ADME, organism-based; design: dose 50 mg/kg, route intraperitoneal; conditions: in vivo; how it was run: as §1
# [23] = test system: Mus musculus; assay: Cmax in CD1 mouse at 100 mg/kg, ip; format: ADME, organism-based; design: dose 100 mg/kg, route intraperitoneal; conditions: in vivo; how it was run: as §1
# [24] = test system: Mus musculus; assay: Cmax in CD1 mouse at 50 mg/kg, ip; format: ADME, organism-based; design: dose 50 mg/kg, route intraperitoneal; conditions: in vivo; how it was run: as §1
# [25] = test system: Mus musculus; assay: Cmax in CD1 mouse at 25 mg/kg, ip; format: ADME, organism-based; design: dose 25 mg/kg, route intraperitoneal; conditions: in vivo; how it was run: as §1
# [26] = test system: Mus musculus; assay: Tmax in CD1 mouse at 50 mg/kg, ip bid; format: ADME, organism-based; design: dose 50 mg/kg, route intraperitoneal; conditions: in vivo; how it was run: as §1
# [27] = test system: Mus musculus; assay: Tmax in CD1 mouse at 100 mg/kg, ip; format: ADME, organism-based; design: dose 100 mg/kg, route intraperitoneal; conditions: in vivo; how it was run: as §1
# [28] = test system: Mus musculus; assay: Tmax in CD1 mouse at 50 mg/kg, ip; format: ADME, organism-based; design: dose 50 mg/kg, route intraperitoneal; conditions: in vivo; how it was run: as §1
# [29] = test system: Mus musculus; assay: Tmax in CD1 mouse at 25 mg/kg, ip; format: ADME, organism-based; design: dose 25 mg/kg, route intraperitoneal; conditions: in vivo; how it was run: as §1
# [30] = Inhibition of Bacillus anthracis UDP-GlcNAc 2-epimerase using UDP-GlcNAc as substrate preincubated for 15 mins by UDP-ManNAc dehydrogenase-coupled assay
# [31] = Chemical stability in aqueous solution assessed as compound isomerization/degradation at pH 10 after 3 days by HPLC/NMR analysis; format: physicochemical; conditions: buffer, pH 10, 72 h
# [32] = Aqueous solubility of the compound; format: physicochemical; conditions: buffer
# [33] = test system: Enterococcus faecium; assay: Antibacterial activity against Enterococcus faecium 6569 assessed as growth inhibition measured for 3 days by broth microdilution method; format: functional
# How it was run: (§3)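 MIC by broth microdilution against a panel of Gram-positive and Gram-negative strains (ATCC-type numbers where given). Run in triplicate on three different days.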
# [34] = test system: Enterococcus faecalis; assay: Antibacterial activity against Enterococcus faecalis 19433 assessed as growth inhibition measured for 3 days by broth microdilution method; format: functional; how it was run: as §3
# [35] = test system: Streptococcus agalactiae; assay: Antibacterial activity against Streptococcus agalactiae 12386 assessed as growth inhibition measured for 3 days by broth microdilution method; format: functional; conditions: Streptococcus agalactiae, 12386, 72 h; how it was run: as §3
# [36] = test system: Staphylococcus epidermidis; assay: Antibacterial activity against Staphylococcus epidermidis 13518 assessed as growth inhibition measured for 3 days by broth microdilution method; format: functional; conditions: Staphylococcus epidermidis, 13518, 72 h; how it was run: as §3
# [37] = test system: Proteus mirabilis; assay: Antibacterial activity against Proteus mirabilis assessed as growth inhibition measured for 3 days by broth microdilution method; format: functional; how it was run: as §3
# [38] = test system: Acinetobacter baumannii; assay: Antibacterial activity against Acinetobacter baumannii assessed as growth inhibition measured for 3 days by broth microdilution method; format: functional; how it was run: as §3
# [39] = test system: Bacillus atrophaeus; assay: Antibacterial activity against Bacillus atrophaeus assessed as growth inhibition measured for 3 days by broth microdilution method; format: functional; how it was run: as §3
# [40] = test system: Shigella sonnei; assay: Antibacterial activity against Shigella sonnei assessed as growth inhibition measured for 3 days by broth microdilution method; format: functional; how it was run: as §3
# [41] = test system: Serratia marcescens; assay: Antibacterial activity against Serratia marcescens assessed as growth inhibition measured for 3 days by broth microdilution method; format: functional; how it was run: as §3
# [42] = test system: Candida albicans; assay: Antifungal activity against Candida albicans assessed as growth inhibition measured for 3 days by broth microdilution method; format: functional; conditions: 72 h
# [43] = test system: Escherichia coli; assay: Antibacterial activity against Escherichia coli assessed as growth inhibition measured for 3 days by broth microdilution method; format: functional; how it was run: as §3
# [44] = test system: Salmonella enterica; assay: Antibacterial activity against Salmonella enterica assessed as growth inhibition measured for 3 days by broth microdilution method; format: functional; how it was run: as §3
# [45] = test system: Pseudomonas aeruginosa; assay: Antibacterial activity against Pseudomonas aeruginosa assessed as growth inhibition measured for 3 days by broth microdilution method; format: functional; how it was run: as §3
structure (smiles),measurement,setting,value
O=C([O-])[C@H](Cc1ccccc1)N1C(=O)/C(=C\c2ccc(-c3ccc(Cl)c(Cl)c3)o2)NC1=S.[Na+],T>MIC,[1],18.3 h
same,T>MIC,[2],19.4 h
same,T>MIC,[3],14.6 h
same,T>MIC,[4],10.6 h
same,Activity,[5],Non-toxic
same,AUC,[6],1050 µg·h/mL
same,AUC,[7],1800 µg·h/mL
same,AUC,[8],480 µg·h/mL
same,AUC,[9],170 µg·h/mL
same,CL/F,[10],0.783 mL/min/kg
same,CL/F,[11],0.917 mL/min/kg
same,CL/F,[12],1.67 mL/min/kg
same,CL/F,[13],2.33 mL/min/kg
same,Vz,[14],0.24 L/kg
same,Vz,[15],0.18 L/kg
same,Vz,[16],0.34 L/kg
same,Vz,[17],0.5 L/kg
same,t1/2,[18],3.4 h
same,t1/2,[19],2.2 h
same,t1/2,[20],2.3 h
same,t1/2,[21],2.4 h
same,Cmax,[22],320 µg/mL
same,Cmax,[23],490 µg/mL
same,Cmax,[24],140 µg/mL
same,Cmax,[25],68 µg/mL
same,Tmax,[26],3.08 h
same,Tmax,[27],4.8 min
same,Tmax,[28],0.5 h
same,Tmax,[29],4.8 min
same,Ki,[30],82 µM
same,Stability,[31],Stable
same,solubility,[32],soluble
same,MIC,[33],15.6 µM
same,MIC,[34],15.6 µM
same,MIC,[35],3.9 µM
same,MIC,[36],2 µM
same,MIC,[37],> 25 µM
same,MIC,[38],> 25 µM
same,MIC,[39],7.8 µM
same,MIC,[40],> 25 µM
same,MIC,[41],> 25 µM
same,MIC,[42],> 25 µM
same,MIC,[43],> 25 µM
same,MIC,[44],> 25 µM
same,MIC,[45],> 25 µM
